Shown are actives, neighbours in structure and some others; about 1.8% of the full set was active somewhere.
iPSC survival up: enhancers of single-cell hiPSC survival, primary screen, ATPlite luminescence; AID 602274, 2012; survival enhancement, % at 20 µM; 100% = ROCK inhibitor wells, 0% = DMSO; 360,000 compounds, 0.044% hits; in the data active means survival enhancement above about 18%;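 further: cells exposed to compounds for 16 hours before the ATP read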
FLuc inh counter: firefly luciferase enzyme inhibitors, primary screen, artefact control for luciferase-based inhibitor screens, biochemical, luminescence, ATPLite | Luciferin 4-monooxygenase (Photinus pyralis), P08659 | 10 min | inhibition, % at 10 µM | 200,000 compounds, 1.5% hits;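 active means inhibition above about 50% when tested at 10 µM, limit read from the data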
Target sequence (P08659 whole entry, looked up): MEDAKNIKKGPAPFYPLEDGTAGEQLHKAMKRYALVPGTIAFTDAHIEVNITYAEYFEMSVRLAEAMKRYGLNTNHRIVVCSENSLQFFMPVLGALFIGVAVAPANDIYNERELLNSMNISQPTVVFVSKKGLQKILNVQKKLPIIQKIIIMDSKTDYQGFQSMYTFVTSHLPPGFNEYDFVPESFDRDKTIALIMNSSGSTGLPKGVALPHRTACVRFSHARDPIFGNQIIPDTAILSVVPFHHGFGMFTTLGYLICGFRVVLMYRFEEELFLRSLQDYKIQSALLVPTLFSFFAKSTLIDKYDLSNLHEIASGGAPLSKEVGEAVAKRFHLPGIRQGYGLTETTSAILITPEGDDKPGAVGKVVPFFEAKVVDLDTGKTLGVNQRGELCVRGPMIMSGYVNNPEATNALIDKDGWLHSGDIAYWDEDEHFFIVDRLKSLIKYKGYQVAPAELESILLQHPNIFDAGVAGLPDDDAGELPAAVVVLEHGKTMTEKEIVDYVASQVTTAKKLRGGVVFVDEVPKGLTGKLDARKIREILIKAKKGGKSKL
TRAIL sens C8: viability loss with TRAIL in NB7+C8 cells, primary screen, TRAIL sensitizer project, cell-based, ATPlite luminescence; inhibition (viability loss, TRAIL sensitization), % at 10 µM; AID 624354, 2012; 360,000 compounds, 1% hits;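 active means compounds causing at least 50% loss of cell viability in the single-dose screen, relative to plate controls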
MIN6 prolif: inducers of MIN6 beta-cell proliferation, primary screen, ATP luminescence, uHTS; MIN6 cells proliferation, ATPlite luminescence, 48 h; cells starved in 0.2% serum; 100% = growth in 10% serum; proliferation, % at 10 µM; 330,000 compounds, 0.29% hits; AID 2380, 2010;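 active means compounds whose signal lies at least 3.5 SD above the mean of all wells on their plate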;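 further: 0% = DMSO-treated cells in low-serum medium and 100% = 10% serum control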
PPC-1+TRAIL kill: compounds killing PPC-1 cancer cells with TRAIL present, primary screen, TRAIL potentiator project, ATPLite luminescence, uHTS | PPC-1 cells + TRAIL, ATPLite viability luminescence | cell killing (% activity), % at 4 µM or 5 µM | 220,000 compounds, 0.41% hits | AID 1443, 2008;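 active means cell killing above 50% in the first pass at 4 µM, then a duplicate retest at 5 µM averaging 50% or more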;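 further: plate controls were cells with TRAIL plus DMSO for no effect and medium-only wells lacking cells for full effect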
FLuc act counter: FLuc activators, initial screening, artefact control for FLuc-dependent activation tests, biochemical, ATPlite luminescence; Luciferin 4-monooxygenase (Photinus pyralis), P08659; activation factor at 10 µM; ATPlite luciferase biochemical, 10 min; 0 = ATP-free wells, 1 = DMSO control; AID 1027, 2008; 200,000 tested, under 10 active;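 active means luciferase activation factor, scaled between plate controls, of at least 2 with compound at 10 µM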
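test system = cell-free luciferase reagent | medium = PBS as buffer for the ATP substrate | dosing = test compounds dosed from 2 mM stocks in 100% DMSO | incubation = 10 min at ambient temperature | detection = luminescence measurement of luciferase light output | benchmarks = low control with PBS replacing ATP, high control enzyme plus ATP without compound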
PPC-1 tox: cytotoxicity in PPC-1 cells, confirmation, cytotoxicity control for TRAIL apoptosis potentiator project, cell-based, ATP content luminescence; shares compounds with PPC-1+TRAIL kill; PPC-1 viability, ATPlite luminescence, overnight; cytotoxicity, % at 5 µM; 1,200 compounds, 50% hits; AID 1447, 2008;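 active means reconfirmed compounds whose average cytotoxicity reaches 50% or more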;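 further: 0% = DMSO-treated cells and 100% = wells holding medium but no cells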
* = called active by the depositor; · = no result shown.

SMILES | iPSC survival up | FLuc inh counter | TRAIL sens C8 | MIN6 prolif | PPC-1+TRAIL kill | FLuc act counter | PPC-1 tox
COc1ccc(N/N=C(\C=N\O)C(=O)c2ccc(OC)cc2)cc1 | 1 | -6 | 13 | -3 | -6 | 1.1 | ·
CCc1nc2ccc(C(=O)N3CCCCC3)cn2c1N(CCC(C)C)CCN(C)C | 1 | · | -1 | · | · | · | ·
O=S1(=O)c2cccc3cccc(c23)N1Cc1ccc(-c2nnco2)cc1 | -1 | -8 | 8 | -1 | 1 | 1.1 | 4
C/C(=N\NC(=O)c1ccncc1)c1cccc(NC(=O)c2ccc(Cl)s2)c1 | 0 | · | 12 | 6 | · | · | ·
Cc1cc(/C=C2/NC(=O)NC2=O)c(C)n1-c1ccccn1 | -1 | 49 | 1 | -2 | 29 | 0.5 | ·
N#C/C(=N/Nc1ccc([N+](=O)[O-])cc1)C(=N)N1CCCCC1 | 0 | 13 | 10 | · | · | 0.9 | ·
COc1cccc2c1OCC(C(=O)O)C2 (centres undefined) | 1 | -4 | -14 | -3 | 13 | 1 | ·
COc1cc(NC(=O)c2nccnc2N)cc(C(=O)Nc2cccc(C(F)(F)F)c2)c1 | -1 | · | 6 | -2 | 3 | · | ·
CC1=Nc2cccc([N+](=O)[O-])c2NC(=O)C1 | -2 | -10 | -2 | · | 24 | 1.1 | ·
c1cncc(-c2nc3cc4ccccc4cc3[nH]2)c1 | -3 | 82* | 66* | -4 | 61* | 0.2 | 66*
COc1cccc(-c2noc(-c3ccc4c(c3)OCO4)n2)c1 | 0 | 82* | 66* | -4 | 60* | 0.2 | 62*
O=C(N/N=C/c1c[nH]c2ccccc12)c1ccccc1 | 0 | · | 2 | -3 | · | · | ·
COc1cccc2c1C(=O)c1c(O)c3c(c(O)c1C2=O)CC(O)(C(C)=O)CC3OC1CC(N(C)C)C(O)C(C)O1 (centres undefined) | -4 | · | 42 | · | · | · | ·
CCCCn1c(N)c(N(CCC(C)C)C(=O)CC2CCCCC2)c(=O)[nH]c1=O | 0 | · | -5 | -1 | · | · | ·
Cc1cc(N2CCCCC2)n2ncc(-c3ccc(Cl)cc3)c2n1 | 1 | 17 | 18 | -6 | 9 | 0.8 | ·
CC(NC(=O)c1ccc(NC(=O)CC2SC(N3CCCC3)=NC2=O)cc1)c1ccccc1 (centres undefined) | 1 | · | -3 | 1 | · | · | ·
Cc1cc(C(=O)NNC(=O)Cc2ccc(Cl)cc2)c(C)o1 | 0 | · | 6 | -2 | · | · | ·
CCOC(=O)c1ccc(N/C=C/C(=O)c2ccc(OC)c(OC)c2)cc1 | 0 | -4 | 18 | 0 | 8 | 1 | ·
COc1cccc(-c2cc(NC=O)c3ncc(-c4ccc(F)c(Cl)c4)n3c2)c1 | 0 | · | -3 | · | · | · | ·
CC(NCc1ccccc1)c1ccccc1O (centres undefined) | 0 | · | 3 | -1 | -6 | · | ·
O=C(O)c1nn(Cc2csc(-c3ccccc3)n2)c(=O)c2ccccc12 | 0 | · | -2 | -1 | · | · | ·
COc1ccccc1CNC(=O)CN(c1ccc(C)cc1)S(=O)(=O)c1c(C)noc1C | 0 | · | 1 | -1 | · | · | ·
CNC(=O)c1ccsc1NC(=O)c1sc2ccccc2c1Cl | -2 | 26 | 32 | 0 | 6 | 0.7 | ·
O=S(=O)(NCCC1=CCCCC1)c1ccc(Br)cc1 | 0 | · | -6 | -1 | · | · | ·
COc1ccc2oc(C(=O)Nc3nc4ccccc4[nH]3)c(C)c2c1 | -1 | · | 69* | -6 | 59* | · | 54*
SMILES | iPSC survival up | FLuc inh counter | TRAIL sens C8 | MIN6 prolif | PPC-1+TRAIL kill | FLuc act counter | PPC-1 tox
CC12CC(NC(=O)N1CCc1ccccc1)c1ccccc1O2 (centres undefined) | 0 | 2 | -7 | 0 | 3 | 1 | ·
Cc1cc(C(=O)Nc2ccc(Cl)cc2)c(C)n1-c1ccccc1 | -1 | · | 83* | -4 | 83* | · | 79*
NC(COCc1ccccc1)c1csc(Nc2cc(NCCCO)ncn2)n1 (centres undefined) | 5 | · | 13 | · | · | · | ·
COCC#Cc1ccc2c(c1)O[C@@H](CN(C)C(=O)Nc1ccc(OC)cc1)[C@H](C)CN([C@H](C)CO)S2(=O)=O | -1 | · | -16 | · | · | · | ·
CN(CC(=O)Nc1ccc(F)cc1)C(=O)CN1C(=O)NC2(CCCCC2)C1=O | -3 | · | 4 | -3 | · | · | ·
COc1ccc(C(=O)N/N=C/c2ccc(OC)c(COc3ccc(F)cc3F)c2)cc1 | 0 | · | 0 | -3 | · | · | ·
O=C(NNC(=O)C1CCCO1)c1ccc([N+](=O)[O-])cc1 (centres undefined) | 0 | · | -13 | 0 | · | · | ·
COc1ccc2nc(NC(=O)CCNC(=O)c3ccco3)sc2c1 | -3 | · | 4 | -2 | · | · | ·
Cc1ccc(-n2nnc(-c3nccs3)n2)cc1 | -3 | 96* | 87* | -8 | 82* | 0 | 82*
CN(C(=O)c1cccc(NC(=O)Cc2ccc(NC(=O)C3CCN(S(=O)(=O)c4cccc([N+](=O)[O-])c4)CC3)cc2)c1)C1CC1 | 0 | · | -2 | · | · | · | ·
COc1ccc(/C=C/c2nc3ccccc3n2Cc2ccc(OC)c(OC)c2)cc1 | 1 | 83* | 33 | -4 | 56* | 0.2 | 55*
CCOc1cccc2sc(Cl)nc12 | 0 | 0 | -23 | -2 | 5 | 1 | 4
Cc1cccc(CN2CCN([C@H]3CS(=O)(=O)N[C@@H]3COCc3ccccc3)CC2)c1 | 0 | · | 4 | · | · | · | ·
Cc1cc(NCCCn2ccnc2)n2ncc(-c3ccccc3)c2n1 | -6 | 87* | 77* | -4 | 67* | 0.1 | 62*
COc1cc(C(=O)NCCc2ccc(S(=O)(=O)N3CCCC3)cc2)cc(OC)c1OC | -2 | -3 | -11 | -4 | 5 | 1 | 5
O=NN(CCF)C(=O)NC1CCS(=O)(=O)CC1 | 0 | · | -4 | · | · | · | ·
Cc1ccc(N/C(N)=N/c2nc(C)cc(N3CCCCC3)n2)c(C)c1 | -2 | -5 | 40 | -5 | 20 | 1 | 22
COc1ccc(/C=C/C(=O)Nc2ccccc2C(=O)O)cc1 | -1 | 95* | 86* | -6 | 83* | 0.1 | 83*
O=C(Nc1ccc(N2CCCCCC2)cc1)c1ccccc1Cl | -2 | 8 | -25 | -2 | 16 | 0.9 | ·
C/C(=N\Nc1cc(C)nc(-c2ccccc2O)n1)c1ccccc1 | 2 | 30 | 27 | -5 | 12 | 0.7 | ·
COc1cccc(-c2cc(C(=O)Nc3cccc(O)c3)no2)c1 | -4 | 83* | 70* | -5 | 56* | 0.2 | 55*
CC1C2NC(=O)N(Cc3ccccc3)C1(C)Oc1ccccc12 (centres undefined) | 0 | -5 | -16 | -2 | -9 | 1.1 | -1
CN(C)c1cccc(C(=O)Nc2cccc(F)c2)c1 | 3 | 10 | -14 | -3 | 34 | 0.9 | ·

Assay outcomes: PubChem BioAssay, Sanford-Burnham Center for Chemical Genomics
